The IC50 is the concentration that gives 50% inhibition.

For 19 molecules, IC50 results are on record in PubChem BioAssay AID635 (SRMLSC, 2007).

This assay deals with E. coli BW25113 growth inhibition, OD615. Put plainly: growth inhibition of wild-type E. coli BW25113 pool, dose response, OD615 (AID 635). As to conditions: pooled mutant strains. In short, it runs like this: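 times: 20 h, 37 °C growth with compound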
Take `CC(=O)c1c(C)n([O-])c2ccccc2[n+]1=O`: the IC50 was 48.6 µM. Next, `CN1CCN(c2c(F)cc3c(=O)c(C(=O)O)cn4c3c2SCC4)CC1`: 1.11 µM. In the case of `CCCCNc1cc(C)nc(NCc2ccccc2)n1`, the IC50 was 98.5 µM. In the case of `CCC(=O)N1CCN(c2cc3c(cc2F)c(=O)c(C(=O)O)cn3CC)CC1` it was 4.01 µM.

Take `CC(=O)OCC1=C(C(=O)O)N2C(=O)[C@@H](NC(=O)Cc3cccs3)[C@H]2SC1`: the 50% inhibitory concentration (IC50) was 10.5 µM.

Turning to `CN(C)[C@@H]1C(=O)C(C(N)=O)=C(O)[C@@]2(O)C(=O)C3=C(O)c4c(O)ccc(Cl)c4[C@@H](O)[C@H]3C[C@@H]12`, the IC50 is 0.579 µM. Next, `COc1cc(Cc2cnc(N)nc2N)cc(OC)c1OC`: 0.595 µM; `O=S1(=O)Nc2c(ccc3cccnc23)-c2ccccc21`: 20.3 µM; `c1ccc(-c2cccc(-c3ccccn3)n2)nc1`: 41.8 µM.

In the case of `CCn1cc(C(=O)O)c(=O)c2cc(F)c(N3CCN(C(=O)Nc4ccccc4)CC3)cc21`, the IC50 was 4.05 µM. Next, `O=c1ccsn1Cc1ccccc1`: 34.6 µM. Next, `CCCCOc1ccc(NC2=NC3(CCCCC3)N=C(N)N2)cc1`: 41 µM. Next, `COc1ccc(OCC(O)CNc2ccc(Br)cc2)cc1` (centres undefined): 102 µM; `Oc1c(CN2CCCCC2)cc(Br)c2cccnc12`: 37.5 µM; `COc1c(N2CCNC(C)C2)c(F)cc2c(=O)c(C(=O)O)cn(C3CC3)c12` (centres undefined): under 0.195 µM. Take `CCn1cc(C(=O)NCc2ccc3c(c2)OCO3)c(=O)c2cc(F)c(N3CCN(C)CC3)cc21`: the IC50 was 28.6 µM. Next, `CO[C@@]1(NC(=O)Cc2cccs2)C(=O)N2C(C(=O)O)=C(COC(N)=O)CS[C@@H]21`: 9.78 µM. Turning to `C=CCNc1ncnc2c1[nH]c1ccc(C)cc12`, the IC50 was 41.7 µM. In the case of `NC1C2CN(c3nc4c(cc3F)c(=O)c(C(=O)O)cn4-c3ccc(F)cc3F)CC12` (centres undefined) it was 0.006 µM.
